According to ChEMBL document CHEMBL4004830 (J Med Chem, 2017):
Active and inactive are the calls of the source. The rule behind the calls is not given here.

How the values were obtained:
MV4-11 [1] = assay: Cell cycle arrest in human MV4-11 cells assessed as accumulation at G1 phase at 0.20 uM after 24 hrs by propidium iodide staining based flow cytometry (reference value: 61.01%); type: functional
MV4-11 [2] = assay: Cell cycle arrest in human MV4-11 cells assessed as accumulation at sub-G1 phase at 0.20 uM after 24 hrs by propidium iodide staining based flow cytometry (reference value: 1.99%); type: functional
MV4-11 [3] = assay: Cell cycle arrest in human MV4-11 cells assessed as accumulation at G2/M phase at 0.04 uM after 24 hrs by propidium iodide staining based flow cytometry (reference value: 17.94%); type: functional
MV4-11 [4] = assay: Cell cycle arrest in human MV4-11 cells assessed as accumulation at S phase at 0.20 uM after 24 hrs by propidium iodide staining based flow cytometry (reference value: 19.07%); type: functional
MV4-11 [5] = assay: Cell cycle arrest in human MV4-11 cells assessed as accumulation at S phase at GI50 after 24 hrs by propidium iodide staining based flow cytometry (reference value: 21.97%); type: functional
Outline: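 MV4-11 cells were treated with increasing concentrations for 24 h. Cells were then harvested, fixed and stained with propidium iodide before flow cytometric cell cycle analysis.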

MV4-11 [6] = assay: Cell cycle arrest in human MV4-11 cells assessed as accumulation at G2/M phase at 0.40 uM after 24 hrs by propidium iodide staining based flow cytometry (reference value: 17.94%); type: functional
MV4-11 [7] = assay: Cell cycle arrest in human MV4-11 cells assessed as accumulation at sub-G1 phase at 0.40 uM after 24 hrs by propidium iodide staining based flow cytometry (reference value: 1.99%); type: functional
MV4-11 [8] = assay: Effect on total Rb protein levels in human MV4-11 cells at GI50 after 12 to 24 hrs by Western blot analysis; type: cell-based
Outline: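 MV4-11 cells were treated for 12 or 24 h, then analysed by Western blot for Rb, including phospho-Ser780. β-Actin served as the loading control. Data are representative of two independent experiments.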

[9] = target: Cyclin-dependent kinase 4/cyclin D1 (Homo sapiens, UniProt P11802); assay: Inhibition of CDK4/cyclin D1 (unknown origin) in presence of [gamma-33P]-ATP […]; type: protein-complex assay; conditions: read-out: Ki(app)
CDK9/cyclin T1 = CDK9/cyclin T1 (Homo sapiens, UniProt P50750); assay: Inhibition of CDK9/cyclin T1 (unknown origin) in presence of [gamma-33P]-ATP […]; type: protein-complex assay; conditions: read-out: Ki(app)
[10] = Cmax in BALB/c mouse at 2 mg/kg, iv up to 24 hrs by LC-MS/MS analysis; type: ADME, organism-based; design: dose 2 mg/kg, route intravenous; conditions: in vivo
CDK6/cyclin D3 = CDK6/cyclin D3 (Homo sapiens, UniProt Q00534); assay: Inhibition of CDK6/cyclin D3 (unknown origin) in presence of [gamma-33P]-ATP […]; type: protein-complex assay; conditions: read-out: Ki(app)
[11] = AUC (0 to t) in albino Wistar rat at 20 mg/kg administered via oral gavage measured up to 24 hrs by LC-MS/MS analysis; type: ADME, organism-based; design: dose 20 mg/kg, time < 24 hr, route oral; conditions: in vivo
[12] = target: Cyclin-dependent kinase 1/cyclin B1 (Homo sapiens) (UniProt P06493+P14635); assay: Inhibition of CDK1/cyclin B (unknown origin) in presence of [gamma-33P]-ATP […]; type: protein-complex assay
[13] = Clearance in BALB/c mouse at 2 mg/kg, iv up to 24 hrs by LC-MS/MS analysis; type: ADME, organism-based; conditions: in vivo
[14] = Half life in BALB/c mouse at 2 mg/kg, iv up to 24 hrs by LC-MS/MS analysis; type: ADME, organism-based; conditions: in vivo
Outline: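 Single-dose pharmacokinetics in male BALB/c mice, 2 mg/kg IV or 10 mg/kg PO.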

[15] = Octanol/aqueous buffer partition co-efficient, log D of the compound at pH 7.4 by shake-flask method; type: physicochemical
[16] = target: Cyclin-dependent kinase 7/ cyclin H (Homo sapiens) (UniProt P51946+P50613); assay: Inhibition of CDK7/cyclin H (unknown origin) in presence of [gamma-33P]-ATP […]; type: protein-complex assay
[17] = Cmax in albino Wistar rat at 5 mg/kg, iv up to 24 hrs by LC-MS/MS analysis; type: ADME, organism-based; design: dose 5 mg/kg, route intravenous; conditions: in vivo
[18] = AUC (0 to t) in BALB/c mouse at 2 mg/kg, iv up to 24 hrs by LC-MS/MS analysis; type: ADME, organism-based; design: dose 2 mg/kg, time < 24 hr, route intravenous; conditions: in vivo
[19] = Clearance in albino Wistar rat at 5 mg/kg, iv up to 24 hrs by LC-MS/MS analysis; type: ADME, organism-based; conditions: in vivo
MV4-11 [20] = assay: Antitumor activity against human MV4-11 cells xenografted in nude BALB/c mouse assessed as tumor volume at 100 mg/kg, po qd administered for 33 consecutive days measured on day 31; type: functional
[21] = target: Cyclin-dependent kinase 4/6 (Homo sapiens) (UniProt P11802+Q00534); assay: Inhibition of CDK4/6 in human MV4-11 cells assessed as reduction in Rb phosphorylation at Ser780 after 12 to 24 hrs by Western blot analysis; type: cell-based
Outline: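 MV4-11 cells treated 12 or 24 h across a dose series; Rb phospho-Ser780 detected by Western blot with β-actin as loading control; two independent experiments.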

Mus musculus = assay: Toxicity in nude BALB/c mouse xenografted with human MV4-11 cells assessed as body weight loss at 100 mg/kg, po qd for 33 consecutive days and left untreated for another 50 days; type: organism-based; conditions: in vivo, 1200 h
[22] = AUC (0 to t) in albino Wistar rat at 5 mg/kg, iv up to 24 hrs by LC-MS/MS analysis; type: ADME, organism-based; design: dose 5 mg/kg, time < 24 hr, route intravenous; conditions: in vivo
[23] = Oral bioavailability in albino Wistar rat at 20 mg/kg measured up to 24 hrs by LC-MS/MS analysis; type: ADME, organism-based; conditions: in vivo
Outline: (§1)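 Single-dose pharmacokinetics in male animals: albino Wistar rats given 5 mg/kg IV or 20 mg/kg PO, and BALB/c mice given 2 mg/kg IV or 10 mg/kg PO.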

[24] = target: Dual specificity tyrosine-phosphorylation-regulated kinase 3 (Homo sapiens) (UniProt O43781); assay: Inhibition of DYRK3 (unknown origin) at 1 uM in presence of [gamma-33P]-ATP […]
Outline: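 Broad kinome panel of 369 kinases screened at 1 µM test concentration.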

[25] = Apparent permeability co-efficient from basolateral to apical side in human Caco2 cells; type: ADME, cell-based; conditions: Caco-2
Outline: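 Caco-2 monolayer assay measuring the apparent permeability coefficient (P_app, 10^-6 cm/s) in the A→B and B→A directions. Efflux ratio is the mean P_app B-A divided by the mean P_app A-B.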

MV4-11 [26] = assay: Antitumor activity against human MV4-11 cells xenografted in nude BALB/c mouse assessed as tumor growth inhibition at 100 mg/kg, po qd administered for 33 consecutive days measured post last dose; type: functional; conditions: MV4-11, po, read-out: TGI
[27] = Tmax in albino Wistar rat at 20 mg/kg administered via oral gavage measured up to 24 hrs by LC-MS/MS analysis; type: ADME, organism-based; conditions: in vivo; outline: as §1
MV4-11 [28] = assay: Antitumor activity against human MV4-11 cells xenografted in nude BALB/c mouse assessed as tumor growth inhibition at 100 mg/kg, po qd administered for 33 consecutive days measured on day 50; type: functional, organism-based
[29] = Half-life in albino Wistar rat at 5 mg/kg, iv up to 24 hrs by LC-MS/MS analysis; type: ADME, organism-based; conditions: in vivo
Outline: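 Single-dose pharmacokinetics in male albino Wistar rats, 5 mg/kg IV.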

Sequence of CDK9/cyclin T1 (O60563 whole entry): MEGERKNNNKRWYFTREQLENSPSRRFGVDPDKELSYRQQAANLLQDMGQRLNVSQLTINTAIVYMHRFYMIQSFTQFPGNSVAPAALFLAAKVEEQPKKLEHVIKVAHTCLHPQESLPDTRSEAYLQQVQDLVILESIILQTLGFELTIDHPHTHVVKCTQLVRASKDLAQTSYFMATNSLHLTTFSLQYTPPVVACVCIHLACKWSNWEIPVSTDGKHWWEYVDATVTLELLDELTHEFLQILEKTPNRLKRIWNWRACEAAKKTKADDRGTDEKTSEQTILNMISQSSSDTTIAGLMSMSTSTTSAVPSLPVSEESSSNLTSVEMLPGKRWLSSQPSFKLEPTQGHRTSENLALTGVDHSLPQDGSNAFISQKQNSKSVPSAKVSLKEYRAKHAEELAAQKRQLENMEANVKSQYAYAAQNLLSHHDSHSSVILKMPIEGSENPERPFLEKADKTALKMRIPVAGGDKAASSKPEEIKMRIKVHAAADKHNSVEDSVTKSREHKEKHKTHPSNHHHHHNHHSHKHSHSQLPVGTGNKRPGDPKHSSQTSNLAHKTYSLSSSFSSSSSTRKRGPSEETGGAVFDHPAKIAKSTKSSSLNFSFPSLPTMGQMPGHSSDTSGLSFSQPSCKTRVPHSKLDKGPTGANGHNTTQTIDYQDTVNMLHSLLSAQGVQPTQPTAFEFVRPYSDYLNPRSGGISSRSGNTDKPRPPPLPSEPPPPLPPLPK
Sequence of CDK9/cyclin T1 (P50750 whole entry): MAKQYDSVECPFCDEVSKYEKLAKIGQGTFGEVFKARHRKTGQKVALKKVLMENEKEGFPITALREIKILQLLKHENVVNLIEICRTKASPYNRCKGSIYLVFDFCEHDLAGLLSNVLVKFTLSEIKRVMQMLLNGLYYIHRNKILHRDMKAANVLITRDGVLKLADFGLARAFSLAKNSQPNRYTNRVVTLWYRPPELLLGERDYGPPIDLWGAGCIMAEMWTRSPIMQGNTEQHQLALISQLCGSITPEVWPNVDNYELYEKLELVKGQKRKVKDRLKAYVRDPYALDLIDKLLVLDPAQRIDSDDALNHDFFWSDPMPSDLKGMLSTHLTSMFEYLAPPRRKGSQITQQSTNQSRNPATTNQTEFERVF
Sequence of Cyclin-dependent kinase 1/cyclin B1 (Homo sapiens) (P06493 whole entry, looked up): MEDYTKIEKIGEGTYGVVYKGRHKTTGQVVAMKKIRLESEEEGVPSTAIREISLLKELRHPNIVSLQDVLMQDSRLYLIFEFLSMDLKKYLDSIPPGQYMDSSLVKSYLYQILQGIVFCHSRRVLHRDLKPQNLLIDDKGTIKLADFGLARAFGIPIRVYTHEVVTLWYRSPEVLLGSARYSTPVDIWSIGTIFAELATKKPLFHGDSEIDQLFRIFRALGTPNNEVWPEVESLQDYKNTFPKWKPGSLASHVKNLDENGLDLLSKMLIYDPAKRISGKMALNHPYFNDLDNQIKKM
Sequence of Cyclin-dependent kinase 1/cyclin B1 (Homo sapiens) (P14635 whole entry, looked up): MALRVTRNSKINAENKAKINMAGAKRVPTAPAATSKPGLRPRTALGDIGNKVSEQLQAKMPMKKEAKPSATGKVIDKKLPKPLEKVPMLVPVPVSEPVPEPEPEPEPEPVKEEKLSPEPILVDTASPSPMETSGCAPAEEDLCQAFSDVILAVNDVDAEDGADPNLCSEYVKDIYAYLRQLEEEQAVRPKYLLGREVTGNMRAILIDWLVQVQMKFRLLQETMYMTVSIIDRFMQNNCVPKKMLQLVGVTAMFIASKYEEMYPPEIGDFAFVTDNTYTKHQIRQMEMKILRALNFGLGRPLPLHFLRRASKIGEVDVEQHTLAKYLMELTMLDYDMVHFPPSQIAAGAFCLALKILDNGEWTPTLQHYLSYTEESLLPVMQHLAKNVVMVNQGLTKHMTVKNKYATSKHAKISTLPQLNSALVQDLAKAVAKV
Sequence of CDK6/cyclin D3 (P30281 whole entry): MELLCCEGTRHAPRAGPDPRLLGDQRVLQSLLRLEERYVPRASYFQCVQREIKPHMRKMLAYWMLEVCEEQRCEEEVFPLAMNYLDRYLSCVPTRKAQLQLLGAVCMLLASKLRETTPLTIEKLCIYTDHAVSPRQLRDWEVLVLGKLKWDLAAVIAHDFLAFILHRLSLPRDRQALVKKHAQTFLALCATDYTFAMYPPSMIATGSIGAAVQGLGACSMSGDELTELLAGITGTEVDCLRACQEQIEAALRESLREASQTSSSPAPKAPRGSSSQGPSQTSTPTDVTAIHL
Sequence of CDK6/cyclin D3 (Q00534 whole entry): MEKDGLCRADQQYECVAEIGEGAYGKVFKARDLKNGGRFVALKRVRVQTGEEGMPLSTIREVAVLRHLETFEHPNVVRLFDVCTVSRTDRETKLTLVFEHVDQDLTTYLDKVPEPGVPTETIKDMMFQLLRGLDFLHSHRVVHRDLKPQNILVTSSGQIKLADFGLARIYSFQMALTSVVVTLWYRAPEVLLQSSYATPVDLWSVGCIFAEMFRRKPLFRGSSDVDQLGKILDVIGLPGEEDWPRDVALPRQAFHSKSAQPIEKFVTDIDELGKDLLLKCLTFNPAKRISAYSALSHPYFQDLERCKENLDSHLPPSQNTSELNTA
Sequence of Dual specificity tyrosine-phosphorylation-regulated kinase 3 (Homo sapiens) (O43781 whole entry): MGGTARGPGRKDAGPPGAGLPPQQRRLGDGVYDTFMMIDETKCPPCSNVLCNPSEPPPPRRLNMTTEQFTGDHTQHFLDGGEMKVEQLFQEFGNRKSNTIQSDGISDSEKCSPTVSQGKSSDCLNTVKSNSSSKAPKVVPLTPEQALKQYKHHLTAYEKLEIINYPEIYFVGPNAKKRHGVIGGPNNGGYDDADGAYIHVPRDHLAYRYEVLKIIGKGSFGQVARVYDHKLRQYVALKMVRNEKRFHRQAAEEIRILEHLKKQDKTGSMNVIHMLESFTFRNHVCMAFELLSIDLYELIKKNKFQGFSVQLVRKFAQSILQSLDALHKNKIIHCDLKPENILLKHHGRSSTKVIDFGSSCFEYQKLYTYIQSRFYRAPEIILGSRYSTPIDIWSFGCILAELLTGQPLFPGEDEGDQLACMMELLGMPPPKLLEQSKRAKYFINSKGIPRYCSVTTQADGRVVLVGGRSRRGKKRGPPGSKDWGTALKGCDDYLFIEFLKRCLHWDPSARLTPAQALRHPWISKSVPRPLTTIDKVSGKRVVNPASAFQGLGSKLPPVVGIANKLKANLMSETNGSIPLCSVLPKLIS
Sequence of Cyclin-dependent kinase 4/6 (Homo sapiens) (P11802 whole entry, looked up): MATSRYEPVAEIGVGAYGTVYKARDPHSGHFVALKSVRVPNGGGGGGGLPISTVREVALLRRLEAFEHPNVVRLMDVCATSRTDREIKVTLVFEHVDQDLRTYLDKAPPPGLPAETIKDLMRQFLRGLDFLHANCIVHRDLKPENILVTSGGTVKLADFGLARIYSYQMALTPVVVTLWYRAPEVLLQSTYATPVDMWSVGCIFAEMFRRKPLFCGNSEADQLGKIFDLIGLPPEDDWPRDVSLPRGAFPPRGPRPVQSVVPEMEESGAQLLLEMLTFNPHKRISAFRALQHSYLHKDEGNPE
Sequence of Cyclin-dependent kinase 4/6 (Homo sapiens) (Q00534 whole entry, looked up): as the sequence (Q00534 whole entry) above
Sequence of Cyclin-dependent kinase 4/cyclin D1 (P11802 whole entry): as the sequence (P11802 whole entry, looked up) above
Sequence of Cyclin-dependent kinase 4/cyclin D1 (P24385 whole entry, further chain): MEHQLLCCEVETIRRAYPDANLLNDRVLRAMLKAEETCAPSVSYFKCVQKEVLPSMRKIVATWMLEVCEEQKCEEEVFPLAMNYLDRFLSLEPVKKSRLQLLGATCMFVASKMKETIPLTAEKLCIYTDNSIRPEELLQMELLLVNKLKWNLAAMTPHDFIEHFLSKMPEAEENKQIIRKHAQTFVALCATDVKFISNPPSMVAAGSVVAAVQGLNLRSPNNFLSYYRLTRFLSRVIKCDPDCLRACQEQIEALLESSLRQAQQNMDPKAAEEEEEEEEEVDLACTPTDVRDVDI

**Q.** For `CC(=O)c1c(C)c2cnc(Nc3ccc(N4CCNCC4)cn3)nc2n(C2CCCC2)c1=O` [PALBOCICLIB], which Activity (MV4-11 [1]) is on record?
**A.** 80.66%

**Q.** And the Activity (MV4-11 [2])?
**A.** 4.22%

**Q.** What about the Activity (MV4-11 [3]) of the same molecule?
**A.** 13.4%

**Q.** What about the Activity (MV4-11 [4]) of the same molecule?
**A.** 9.33%

**Q.** What about the Activity (MV4-11 [5]) of the same molecule?
**A.** 12.18%

**Q.** And the Activity (MV4-11 [6])?
**A.** 5.69%

**Q.** What about the Activity (MV4-11 [7]) of the same molecule?
**A.** 2.93%

**Q.** And the Activity (MV4-11 [8])?
**A.** Toxic

**Q.** With `Cc1nc(NC2CCCC2)sc1-c1ccnc(Nc2ccc(N3CCOCC3)cn2)n1` as the molecule, how does the Ki [9] read?
**A.** 4 nM

**Q.** And the Ki (CDK9/cyclin T1)?
**A.** > 5000 nM

**Q.** What about the Activity (MV4-11 [5]) of the same molecule?
**A.** 17.77%

**Q.** What about the Cmax [10] of the same molecule?
**A.** 2.3 µM

**Q.** What about the Ki (CDK6/cyclin D3) of the same molecule?
**A.** 30 nM

**Q.** And the AUC(0-t) at 24 h [11]?
**A.** 15.9 µM·h

**Q.** And the “Ki(app)” value [12]?
**A.** inactive

**Q.** What about the clearance [13] of the same molecule?
**A.** 58.3 mL/min/kg

**Q.** And the half-life [14]?
**A.** 1.7 h

**Q.** And the logD [15]?
**A.** 4.4

**Q.** And the “Ki(app)” value [16]?
**A.** inactive

**Q.** What about the Cmax [17] of the same molecule?
**A.** 38.8 µM

**Q.** And the AUC(0-t) at 24 h [18]?
**A.** 1.2 µM·h

**Q.** And the clearance [19]?
**A.** 11.8 mL/min/kg

**Q.** What about the T/C (MV4-11 [20]) of the same molecule?
**A.** 30%

**Q.** And the inhibition [21]?
**A.** Dose-dependent effect

**Q.** And the Activity (Mus musculus)?
**A.** Non-Toxic

**Q.** What about the AUC(0-t) at 24 h [22] of the same molecule?
**A.** 15.9 µM·h

**Q.** What about the bioavailability [23] of the same molecule?
**A.** 25.1 to 27%

**Q.** What about the inhibition [24] of the same molecule?
**A.** Active

**Q.** And the Papp B→A [25]?
**A.** 3.98 ×10⁻⁶ cm/s

**Q.** What about the inhibition in vivo at 100 mg/kg (MV4-11 [26]) of the same molecule?
**A.** 76%

**Q.** What about the Tmax [27] of the same molecule?
**A.** 3.7 h

**Q.** And the TGI (MV4-11 [28])?
**A.** Active

**Q.** What about the half-life [29] of the same molecule?
**A.** 4.2 h
